Test results from the array DNA melting data of Ke et al. (doi:10.1101/2024.01.08.574731).

How the values were obtained:
[1] = melting temperature; fluorescence melt of hairpins on a sequencing array, two-state fit, raised by 9.35 °C to match UV melts; details: sodium 0.088 M
Procedure, shortened: (§1)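 Bootstrapped two-state fits yielded melting temperature and folding enthalpy for library hairpins. Cy3 fluorescence, with annealed Cy3 and quencher oligos, was imaged on a sequenced MiSeq flow cell in 50 mM Na-HEPES pH 8.0, 25 mM NaCl in 2.5 °C steps up to 60 °C, and normalised to pre-quench Cy3 and to control constructs. Four replicates were combined by inverse variance, and fitted temperatures were raised by 9.35 °C to match UV melts.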

[2] = folding enthalpy; higher = less favourable; fluorescence melt of hairpins on a sequencing array, two-state fit; details: sodium 0.088 M
Procedure, shortened: as §1

Sequence | Tm [1] [°C] | folding enthalpy [2] [kcal/mol]
GATCCCAGAAGGGATC ((((((....)))))) | 60.4 | -34.7
GATCCCAGATGGGATC ((((((....)))))) | 57.6 | -34.1
GATCCCATATGGGATC ((((((....)))))) | 61.8 | -35.3
GATCCCATGAGGGATC ((((((....)))))) | 61.4 | -30.3
GATCCCATGGGGATC ((((((...)))))) | 65.8 | -33.2
GATCCCCAAAGGGATC ((((((....)))))) | 59.7 | -33.5
GATCCCCACCGGGATC ((((((....)))))) | 57.3 | -34.7
GATCCCCATGGGATC ((((((...)))))) | 63 | -37.5
GATCCCCCACGGGATC ((((((....)))))) | 58.1 | -35.6
GATCCCCCCAGGGATC ((((((....)))))) | 63.3 | -38.1
GATCCCCCCTGGGATC ((((((....)))))) | 58.4 | -39.1
GATCCCCCGAAAGGGATC (((..(((....)))))) | 52.4 | -30.7
GATCCCCCTCGGGATC ((((((....)))))) | 58.2 | -34
GATCCCCGAAGGGATC ((((((....)))))) | 57.1 | -15.6
GATCCCCGCAGGGATC ((((((....)))))) | 62.8 | -18.1
GATCCCCGTAGGGATC ((((((....)))))) | 61.9 | -20.6
GATCCCCGTTGGGATC ((((((....)))))) | 62.2 | -32.3
GATCCCCTCCGGGATC ((((((....)))))) | 58.4 | -36
GATCCCCTCGGGGATC ((((((....)))))) | 67.6 | -32.5
GATCCCCTGCGGGATC ((((((....)))))) | 58.2 | -33.6
GATCCCCTGGGGATC ((((((...)))))) | 64.8 | -32.8
GATCCCGAAAGGGAGATC ((((((....)))..))) | 50.5 | -20.6
GATCCCGAAAGGGCATC ((((((....))).))) | 42.1 | -17
GATCCCGAAAGGGGCATC ((((((....)))..))) | 35.6 | -11.6

Sequence | Tm [1] [°C] | folding enthalpy [2] [kcal/mol]
GATCCCGACCGGGATC ((((((....)))))) | 66.5 | -37.5
GATCCCGAGGGGATC ((((((...)))))) | 62.6 | -42.5
GATCCCGAGGGGGATC ((((((....)))))) | 59.7 | -35.3
GATCCCGATGGGGATC ((((((....)))))) | 63.3 | -34.8
GATCCCGCAGGGGATC ((((((....)))))) | 65.5 | -15.7
GATCCCGCCCGGGATC ((((((....)))))) | 67.1 | -32.8
GATCCCGCCTGGGATC ((((((....)))))) | 64.9 | -39.1
GATCCCGCGGGGGATC ((((((....)))))) | 59.9 | -31
GATCCCGCTTGGGATC ((((((....)))))) | 59.5 | -46.9
GATCCCGGACGGGATC ((((((....)))))) | 68.5 | -34.5
GATCCCGGCGGGATC ((((((...)))))) | 68.2 | -36.5
GATCCCGGCGGGGATC ((((((....)))))) | 61.3 | -47.7
GATCCCGGCTGGGATC ((((((....)))))) | 60.4 | -32
GATCCCGTCGGGATC ((((((...)))))) | 67.2 | -37.7
GATCCCGTGCGGGATC ((((((....)))))) | 66.3 | -35.8
GATCCCGTTCGGGATC ((((((....)))))) | 67.8 | -43.2
GATCCCTAGAGGGATC ((((((....)))))) | 59 | -40.2
GATCCCTAGGGGATC ((((((...)))))) | 61.1 | -35.4
GATCCCTAGGGGGATC ((((((....)))))) | 60.4 | -34.8
GATCCCTCGTGGGATC ((((((....)))))) | 62.2 | -40.2
GATCCCTGCGGGATC ((((((...)))))) | 66.1 | -35.8
GATCCCTGGAGGGATC ((((((....)))))) | 59.4 | -34.4
GATCCCTTCGGGATC ((((((...)))))) | 65.3 | -41.1
GATCCCTTGAGGGATC ((((((....)))))) | 62.4 | -42.9

Sequence | Tm [1] [°C] | folding enthalpy [2] [kcal/mol]
GATCCGAACCGGATC ((((((...)))))) | 57 | -40.2
GATCCGAAGACGGATC ((((((....)))))) | 54.7 | -37
GATCCGACATCGGATC ((((((....)))))) | 55.8 | -46.8
GATCCGACCTCGGATC ((((((....)))))) | 59.1 | -40.9
GATCCGAGATCGGATC ((((((....)))))) | 56.4 | -42.3
GATCCGAGTGCGGATC ((((((....)))))) | 59.1 | -40.6
GATCCGATACGGATC ((((((...)))))) | 59.6 | -32.7
GATCCGATCCGGATC ((((((...)))))) | 58.5 | -33.7
GATCCGCACACGGATC ((((((....)))))) | 59.9 | -44.5
GATCCGCAGCCGGATC ((((((....)))))) | 55.9 | -40.7
GATCCGCATCCGGATC ((((((....)))))) | 56.6 | -38
GATCCGCCGTCGGATC ((((((....)))))) | 56.9 | -40.7
GATCCGCCTTCGGATC ((((((....)))))) | 55.9 | -44.3
GATCCGCGAAAGCGCATC (((.(((....))).))) | 36.5 | -14.1
GATCCGCGCCGGATC ((((((...)))))) | 60 | -33.9
GATCCGCGTCGGATC ((((((...)))))) | 57.3 | -35.6
GATCCGCTACGGATC ((((((...)))))) | 57.2 | -31.7
GATCCGCTCCGGATC ((((((...)))))) | 59.2 | -37.5
GATCCGCTGTCGGATC ((((((....)))))) | 57.8 | -42.1
GATCCGGACGCGGATC ((((((....)))))) | 59.5 | -38
GATCCGGATACGGATC ((((((....)))))) | 67.9 | -38.8
GATCCGGATCGGATC ((((((...)))))) | 55.6 | -35.4
GATCCGGGAAACCGAATC (((.(((....))).))) | 38.2 | -24.5
GATCCGGTCTCGGATC ((((((....)))))) | 58.6 | -26.6

Sequence | Tm [1] [°C] | folding enthalpy [2] [kcal/mol]
GATCCGTACGCGGATC ((((((....)))))) | 63.5 | -39.5
GATCCGTCACCGGATC ((((((....)))))) | 57.2 | -41.6
GATCCGTCGGCGGATC ((((((....)))))) | 59 | -39.3
GATCCGTGACCGGATC ((((((....)))))) | 56 | -44.1
GATCCGTGCTCGGATC ((((((....)))))) | 59.7 | -43.9
GATCCGTGGTCGGATC ((((((....)))))) | 58.7 | -38.8
GATCCGTGTCGGATC ((((((...)))))) | 60.5 | -34.4
GATCCGTTATCGGATC ((((((....)))))) | 59.2 | -36
GATCCGTTGGCGGATC ((((((....)))))) | 59.6 | -36.5
GATCCGTTGTCGGATC ((((((....)))))) | 59.4 | -44.4
GATCCGTTTACGGATC ((((((....)))))) | 68.1 | -39.3
GATCCGTTTCGGATC ((((((...)))))) | 63 | -38
GATCCTAAACAGGATC ((((((....)))))) | 49 | -31.5
GATCCTAACAAGGATC ((((((....)))))) | 51.5 | -32.6
GATCCTAACAGGATC ((((((...)))))) | 55.3 | -40.5
GATCCTAACCAGGATC ((((((....)))))) | 52 | -32.3
GATCCTAACTAGGATC ((((((....)))))) | 53.3 | -36.2
GATCCTAATTAGGATC ((((((....)))))) | 52 | -45.2
GATCCTACCTAGGATC ((((((....)))))) | 53 | -31.6
GATCCTACGTAGGATC ((((((....)))))) | 53.3 | -40.6
GATCCTACTAGGATC ((((((...)))))) | 53.6 | -36.2
GATCCTAGAGAGGATC ((((((....)))))) | 48 | -35.4
GATCCTAGCAGGATC ((((((...)))))) | 55.9 | -37
GATCCTAGCCAGGATC ((((((....)))))) | 52.1 | -40.2
